Source: PubChem (The Scripps Research Institute Molecular Screening Center)
PAD4 FP inh: blocks human protein arginine deiminase 4; hit rate 0.41% among 330,000; recombinant PAD4, RCA probe fluorescence polarization; inhibition, % at 6.36 µM; Q9UM07;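 active = percent inhibition above a cutoff equal to the mean of all tested compounds plus 3 SD, cut at about 15% in these data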
RBBP9 inhibitor: human RBBP9 hydrolase inhibition | O75884 | recombinant RBBP9, FP-Rh probe fluorescence polarization | inhibition, % at 7.94 µM | hit rate 0.2% among 220,000 | AID 1515;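 active = inhibition above the campaign mean of all tested compounds plus 3 SD, cut at about 14% in these data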
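system = RBBP9 protein | input = RBBP9 at 2.5 µM in dispensed solution, before mixing | measured by = fluorescence polarization (mP), excitation 525 nm, emission 598 nm | incubation = enzyme-compound preincubation 30 min, then probe labeling 45 min, 25 °C | buffer or medium = Tris-NaCl-Pluronic buffer, pH 8.0 | compound = single dose 7.94 µM | also added = FP-Rh probe, 375 nM dispensing solution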
PME-1 primary: blocks human protein phosphatase methylesterase 1. inhibition, % at 5.9 µM. Q9Y570. recombinant PME-1, FP-Rh probe fluorescence polarization. AID 2130. hit rate 0.53% among 320,000;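 active = inhibition above the campaign mean of all compounds plus 3 SD, cut at about 26% in these data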;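 also: competitive labeling of PME-1 active site by serine hydrolase directed probe; inhibitors block probe labeling so polarization falls and inhibition rises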
GSTO1 inh: GSTO1 inhibition, counter-screen for RBBP9 inhibitors; P78417; recombinant GSTO1, activity-based probe fluorescence polarization; inhibition, % at 5.96 µM; hit rate 1.1% among 300,000; AID 1974;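 active = inhibition above the campaign mean inhibition plus 3 SD, cut at about 35% in these data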
Target sequence (P78417 whole entry, looked up): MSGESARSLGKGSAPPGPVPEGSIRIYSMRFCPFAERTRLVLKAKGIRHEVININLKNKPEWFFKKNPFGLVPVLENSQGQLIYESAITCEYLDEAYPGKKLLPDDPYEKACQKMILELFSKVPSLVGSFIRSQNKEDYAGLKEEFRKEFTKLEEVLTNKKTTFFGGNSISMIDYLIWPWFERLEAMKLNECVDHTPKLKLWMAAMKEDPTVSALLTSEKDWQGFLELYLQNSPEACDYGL
Fam108B counter: Fam108B inhibition, counter-screen for RBBP9 inhibitors | inhibition, % at 9.51 µM | hit rate 0.33% among 300,000 | recombinant Fam108B, FP-Rh probe fluorescence polarization;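 active = inhibition above the screen mean inhibition plus 3 SD, computed separately per campaign, cut at about 18% in these data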;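 also: inhibitors lower polarization as less probe binds the enzyme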
PRMT1 FP inh: blocks human protein arginine methyltransferase 1. recombinant PRMT1, activity-based probe fluorescence polarization. inhibition, % at 2.79 µM. hit rate 1.3% among 370,000. Q99873;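 active = inhibition above about 21% made by adding two undisclosed values, limit read from the data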
Target sequence (Q99873 whole entry, looked up): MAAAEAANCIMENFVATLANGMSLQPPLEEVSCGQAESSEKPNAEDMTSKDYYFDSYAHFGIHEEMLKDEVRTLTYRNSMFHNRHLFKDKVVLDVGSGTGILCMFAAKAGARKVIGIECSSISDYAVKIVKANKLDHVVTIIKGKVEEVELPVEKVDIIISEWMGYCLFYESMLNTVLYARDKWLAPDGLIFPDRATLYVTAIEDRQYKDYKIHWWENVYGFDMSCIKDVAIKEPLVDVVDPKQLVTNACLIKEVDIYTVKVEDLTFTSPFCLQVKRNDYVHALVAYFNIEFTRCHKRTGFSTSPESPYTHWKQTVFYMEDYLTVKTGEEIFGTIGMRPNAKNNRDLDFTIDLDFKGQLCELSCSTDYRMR
PRMT1 confirm: PRMT1 (human) inhibition, FP confirmation. shares compounds with PRMT1 FP inh. hit rate 42% among 3,300. recombinant His-PRMT1, activity-based probe fluorescence polarization. inhibition, % at 2.79 µM;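 active = mean inhibition across replicates above the hit cutoff derived for the earlier primary screen, cut at about 22% in these data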
A number is an active result. A selection: hits, their analogues and other compounds. The true share with any hit is near 2.3%.

`O=C(OCC(=O)c1ccco1)c1ccc2ncsc2c1` gave PAD4 FP inh inactive, RBBP9 inhibitor inactive, PME-1 primary inactive, GSTO1 inh inactive, Fam108B counter inactive, PRMT1 FP inh 46 and PRMT1 confirm inactive.
For O=C(COc1cccnc1[N+](=O)[O-])Nc1c(Cl)cccc1Cl the results were PAD4 FP inh inactive and PRMT1 FP inh inactive.
Screening CCOC(=O)C1=C(c2ccccc2)N=C2SCC(=O)N2C1c1ccc(OC)c(OC)c1 (stereo not drawn) returned PAD4 FP inh inactive, RBBP9 inhibitor inactive, PME-1 primary inactive, GSTO1 inh inactive, Fam108B counter inactive and PRMT1 FP inh inactive.
O=C1CC(N2CCC(C(=O)N3CCCCC3)CC2)C(=O)N1 (stereo not drawn) was read as PAD4 FP inh inactive, RBBP9 inhibitor inactive, PME-1 primary inactive, GSTO1 inh inactive, Fam108B counter inactive, PRMT1 FP inh 62 and PRMT1 confirm inactive.
`c1ccc2c(c1)Nc1nccnc1S2` gave PAD4 FP inh inactive, RBBP9 inhibitor inactive, PME-1 primary inactive, GSTO1 inh inactive, Fam108B counter inactive, PRMT1 FP inh 49 and PRMT1 confirm 47.
For CC1CCCN(S(=O)(=O)c2ccc(C(=O)Nc3ccccc3-c3nc4ccccc4[nH]3)cc2)C1 (stereo not drawn) the results were PAD4 FP inh inactive, RBBP9 inhibitor inactive, PME-1 primary inactive, GSTO1 inh inactive, Fam108B counter inactive and PRMT1 FP inh inactive.
`CC(=O)c1ccc2c(c1)C1C=CCC1C(c1cc3c(cc1Br)OCO3)N2` (stereo not drawn) gave PAD4 FP inh inactive, PME-1 primary inactive, GSTO1 inh inactive, Fam108B counter inactive and PRMT1 FP inh inactive.
Screening CN(C)CCN(C)Cc1c2ccccc2c(CN(C)CCN(C)C)c2ccccc12 returned PAD4 FP inh inactive, PME-1 primary inactive, GSTO1 inh inactive, Fam108B counter inactive, PRMT1 FP inh 31 and PRMT1 confirm inactive.
O=C(O)COCc1nc2ccccc2s1 was read as PAD4 FP inh inactive, RBBP9 inhibitor inactive, PME-1 primary inactive, GSTO1 inh inactive, Fam108B counter inactive, PRMT1 FP inh 53.5 and PRMT1 confirm inactive.
For CCC(C)(C)C(=O)Nc1ncc(S(=O)(=O)c2ccc([N+](=O)[O-])cc2)s1 the results were PAD4 FP inh inactive, RBBP9 inhibitor inactive, PME-1 primary inactive, GSTO1 inh inactive, Fam108B counter inactive and PRMT1 FP inh inactive.
For CC(C)Cc1nc(Nc2ccccc2C#N)c2nnn(Cc3ccccc3)c2n1 the results were PAD4 FP inh inactive, PME-1 primary inactive, GSTO1 inh inactive, Fam108B counter inactive and PRMT1 FP inh inactive.
Screening O=C(NCc1ccncc1)C1CCN(S(=O)(=O)c2ccccc2)CC1 returned PAD4 FP inh inactive, PME-1 primary inactive, GSTO1 inh inactive, Fam108B counter inactive and PRMT1 FP inh inactive.
For O=C1CC(N2CCOCC2)C(=O)N1c1cc(Cl)cc(Cl)c1 (stereo not drawn) the results were PAD4 FP inh inactive, RBBP9 inhibitor inactive, PME-1 primary inactive, GSTO1 inh inactive, Fam108B counter inactive and PRMT1 FP inh inactive.
Screening COCCNC(=O)[C@@H]1CSC2c3ccccc3C(=O)N21 (stereo partly drawn) returned PRMT1 FP inh inactive.
For Cc1cccc(N(C(=O)C(F)(F)F)C(C(=O)NC2CCCCC2)c2cccs2)c1 (stereo not drawn) the results were PAD4 FP inh inactive, RBBP9 inhibitor inactive, PME-1 primary inactive, GSTO1 inh inactive, Fam108B counter inactive and PRMT1 FP inh inactive.
`CCCCN=Cc1sc2ccc(OCC)cc2c1O` gave PAD4 FP inh inactive, RBBP9 inhibitor inactive, PME-1 primary inactive, GSTO1 inh inactive, Fam108B counter inactive, PRMT1 FP inh 30 and PRMT1 confirm 32.
For CCCNS(=O)(=O)c1ccc(CCC(=O)NCc2ccco2)cc1 the results were PAD4 FP inh inactive, RBBP9 inhibitor inactive, PME-1 primary inactive, GSTO1 inh inactive, Fam108B counter inactive and PRMT1 FP inh inactive.
`COC(=O)Cc1ccc(NC(=S)N2CCCC(CO)C2)cc1` (stereo not drawn) gave PAD4 FP inh inactive, RBBP9 inhibitor inactive, PME-1 primary inactive, GSTO1 inh inactive, Fam108B counter inactive and PRMT1 FP inh inactive.
Screening O=C(O)/C(=C/c1ccco1)NC(=O)c1ccc(Br)o1 returned PAD4 FP inh inactive, PME-1 primary inactive, GSTO1 inh inactive, Fam108B counter inactive, PRMT1 FP inh 29 and PRMT1 confirm inactive.
N#Cc1cccc(N=c2ssnc2Cl)c1 was read as RBBP9 inhibitor inactive, PRMT1 FP inh 100.1 and PRMT1 confirm 91.9.
`O=C(CSc1ccc(-c2ccco2)nn1)Nc1ccccc1` gave PAD4 FP inh inactive, RBBP9 inhibitor inactive, PME-1 primary inactive, GSTO1 inh inactive, Fam108B counter inactive and PRMT1 FP inh inactive.
For CCc1cc(C(=O)Nc2ccc(OC)nc2)sc1C the results were PAD4 FP inh inactive, PME-1 primary inactive, GSTO1 inh inactive, Fam108B counter inactive, PRMT1 FP inh 26 and PRMT1 confirm inactive.
For Cc1nn(CCc2nc(-c3ccco3)cs2)c2[nH]c(=O)cc(C(F)(F)F)c12 the results were PAD4 FP inh inactive, RBBP9 inhibitor inactive, PME-1 primary inactive, GSTO1 inh inactive, Fam108B counter inactive, PRMT1 FP inh 33.7 and PRMT1 confirm inactive.
CCN(CC)c1ccc(/C=C(\C#N)C(=O)NCc2ccco2)cc1 was read as PAD4 FP inh inactive, RBBP9 inhibitor inactive, PME-1 primary inactive, GSTO1 inh inactive, Fam108B counter inactive and PRMT1 FP inh inactive.
`S=C(Nc1ccccc1Cl)NC1CCN(Cc2ccccc2)CC1` gave PAD4 FP inh inactive, RBBP9 inhibitor inactive, PME-1 primary inactive, GSTO1 inh inactive, Fam108B counter inactive, PRMT1 FP inh 25.4 and PRMT1 confirm inactive.
For COc1ccc(NC(=S)NCCN2CCC(C)CC2)cc1Cl the results were PAD4 FP inh inactive, RBBP9 inhibitor inactive, PME-1 primary inactive, GSTO1 inh inactive, Fam108B counter inactive, PRMT1 FP inh 48.0 and PRMT1 confirm 46.2.
Screening O=C(CC(Nc1ccc(Cl)cc1)C(=O)O)c1ccccc1 (stereo not drawn) returned PAD4 FP inh inactive, RBBP9 inhibitor inactive, PME-1 primary inactive, GSTO1 inh inactive, Fam108B counter inactive and PRMT1 FP inh inactive.
For CCOC(=O)c1c(SCCN2CCCC2)n(-c2ccccc2)c(=S)n(-c2ccccc2)c1=O the results were PRMT1 FP inh 52 and PRMT1 confirm 40.
For O=c1[nH]c(SCCN2CCOCC2)nc(O)c1-c1ccccc1 the results were PAD4 FP inh inactive, RBBP9 inhibitor inactive, PME-1 primary inactive, GSTO1 inh inactive, Fam108B counter inactive and PRMT1 FP inh inactive.
Cc1cccc2sc(=S)[nH]c12 was read as PRMT1 FP inh 27.8 and PRMT1 confirm inactive.
`CCNC(=S)NCCN1CCOCC1` gave PAD4 FP inh inactive, RBBP9 inhibitor inactive, PME-1 primary inactive, GSTO1 inh inactive, Fam108B counter inactive and PRMT1 FP inh inactive.
